Test results published in ChEMBL document CHEMBL3351344 (J Med Chem, 2014).

Tests used:
Cytochrome P450 2D6 = Cytochrome P450 2D6 (Homo sapiens, UniProt P10635); test: Inhibition of CYP2D6 (unknown origin)
Liver microsome [1] = test: Metabolic stability in human liver microsomes assessed as compound remaining at 10 uM after 30 mins; type: ADME; details: 0.5 h
Outline: (§1)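 Compound at 10 µM was incubated for 30 min with liver microsomes (H = human, R = rat). Stability was expressed as percent of compound remaining.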

[2] = Aqueous kinetic solubility of the compound in pH 7.4 PBS buffer; type: physicochemical
Cytochrome P450 2C9 = Cytochrome P450 2C9 (Homo sapiens, UniProt P11712); test: Inhibition of CYP2C9 (unknown origin)
Cytochrome P450 2C19 = Cytochrome P450 2C19 (Homo sapiens, UniProt P33261); test: Inhibition of CYP2C19 (unknown origin)
Liver microsome [3] = test: Metabolic stability in rat liver microsomes assessed as compound remaining at 10 uM after 30 mins; type: ADME; details: 0.5 h; outline: as §1
[4] = target: T1, Retinol-binding protein 4 (Homo sapiens, UniProt P02753)
[5] = target: T1, Retinol-binding protein 4; remark: listed apart in the source
Cytochrome P450 3A4 = Cytochrome P450 3A4 (Homo sapiens, UniProt P08684); test: Inhibition of CYP3A4 (unknown origin)
[6] = Volume of distribution at steady state in Sprague-Dawley rat plasma at 0.5 mg/kg, iv; type: ADME, organism-based; design: dose 0.5 mg/kg, route intravenous; details: read-out: Vdss
Outline: (§2)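 Three drug-naive adult male Sprague-Dawley rats per group, given a single iv dose on day 0. Compound was measured in plasma over time. Parameters were derived from the plasma concentration–time curve: terminal-phase half-life, total body clearance, and steady-state volume of distribution. Urine was also collected from 0 to 48 h.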

[7] = Oral bioavailability in Sprague-Dawley rat plasma at 5 mg/kg; type: ADME, organism-based
Outline: (§3)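 Adult male Sprague-Dawley rats, drug-naive, three per group. Plasma levels gave the terminal-phase half-life. Bioavailability F = (AUCINF po × dose iv) ÷ (AUCINF iv × dose po), using a 0.5 mg/kg iv reference group.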

[8] = AUC (0 to infinity) in Sprague-Dawley rat plasma at 5 mg/kg, po; type: ADME, organism-based; design: time infinity, dose 5 mg/kg, route oral
Outline: (§4)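 Oral dosing at 5 mg/kg in groups of three drug-naive adult male Sprague-Dawley rats, given either once on day 0 or once daily from day 0 to day 6. Plasma was sampled after the day 0 or day 6 dose. AUClast runs from 0 to the last quantifiable point; AUC(0–inf) is extrapolated to infinity. Values are means.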

[9] = Cmax in Sprague-Dawley rat plasma at 5 mg/kg, po; type: ADME, organism-based; design: dose 5 mg/kg, route oral
Outline: (§5)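 Groups of three drug-naive adult male Sprague-Dawley rats. Dosing was iv at 0.5 mg/kg once on day 0, or po at 5 mg/kg once on day 0 or once daily from day 0 to day 6. Cmax is the maximum observed plasma concentration. Pre-dose plasma was also sampled on day 6, and urine was collected 0–48 h after iv dosing.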

[10] = AUClast in Sprague-Dawley rat plasma at 0.5 mg/kg, iv; type: ADME, organism-based; design: time 0 - last, dose 0.5 mg/kg, route intravenous
Outline: (§6)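 Single intravenous dose of 0.5 mg/kg given on day 0 to a group of three drug-naive adult male Sprague-Dawley rats. Compound was measured in plasma over time, and urine was collected from 0 to 48 h. AUClast runs from 0 to the last quantifiable time point; AUC(0–inf) is extrapolated to infinity. Values are group means.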

[11] = Cmax in Sprague-Dawley rat plasma at 0.5 mg/kg, iv; type: ADME, organism-based; design: dose 0.5 mg/kg, route intravenous; outline: as §5
[12] = AUClast in Sprague-Dawley rat plasma at 5 mg/kg, po; type: ADME, organism-based; design: time 0 - last, dose 5 mg/kg, route oral; outline: as §4
in vivo [13] = details: Sprague-Dawley, rat, plasma, iv, 0.5 mg/kg
[14] = Apparent half-life of the terminal phase of elimination in Sprague-Dawley rat plasma at 0.5 mg/kg, iv; type: ADME, organism-based; design: dose 0.5 mg/kg, route intravenous; details: read-out: betat1/2(app) (converted); outline: as §2
in vivo [15] = details: Sprague-Dawley, rat, plasma, po, 5 mg/kg
[16] = AUC (0 to infinity) in Sprague-Dawley rat plasma at 0.5 mg/kg, iv; type: ADME, organism-based; design: time infinity, dose 0.5 mg/kg, route intravenous; outline: as §6
[17] = Apparent half-life of the terminal phase of elimination in Sprague-Dawley rat plasma at 5 mg/kg, po; type: ADME, organism-based; design: dose 5 mg/kg, route oral; details: read-out: betat1/2(app) (converted); outline: as §3
[18] = Clearance in Sprague-Dawley rat plasma at 0.5 mg/kg, iv; type: ADME, organism-based; design: dose 0.5 mg/kg, route intravenous; outline: as §2

Cytochrome P450 2D6, sequence (P10635 whole entry): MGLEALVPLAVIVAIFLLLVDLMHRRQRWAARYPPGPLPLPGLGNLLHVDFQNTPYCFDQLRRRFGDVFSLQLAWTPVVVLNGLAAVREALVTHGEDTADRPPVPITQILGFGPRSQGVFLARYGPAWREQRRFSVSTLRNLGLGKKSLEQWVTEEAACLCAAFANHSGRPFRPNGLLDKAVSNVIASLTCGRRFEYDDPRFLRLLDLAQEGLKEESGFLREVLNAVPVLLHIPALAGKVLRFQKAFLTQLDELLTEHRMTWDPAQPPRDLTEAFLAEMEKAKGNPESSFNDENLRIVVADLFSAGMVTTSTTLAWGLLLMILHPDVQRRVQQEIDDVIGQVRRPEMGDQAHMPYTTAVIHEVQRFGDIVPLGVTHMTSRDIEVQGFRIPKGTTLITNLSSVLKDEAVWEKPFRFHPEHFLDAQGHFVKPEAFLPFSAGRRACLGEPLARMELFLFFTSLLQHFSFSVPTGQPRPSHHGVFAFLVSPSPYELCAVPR
Cytochrome P450 3A4, sequence (P08684 whole entry): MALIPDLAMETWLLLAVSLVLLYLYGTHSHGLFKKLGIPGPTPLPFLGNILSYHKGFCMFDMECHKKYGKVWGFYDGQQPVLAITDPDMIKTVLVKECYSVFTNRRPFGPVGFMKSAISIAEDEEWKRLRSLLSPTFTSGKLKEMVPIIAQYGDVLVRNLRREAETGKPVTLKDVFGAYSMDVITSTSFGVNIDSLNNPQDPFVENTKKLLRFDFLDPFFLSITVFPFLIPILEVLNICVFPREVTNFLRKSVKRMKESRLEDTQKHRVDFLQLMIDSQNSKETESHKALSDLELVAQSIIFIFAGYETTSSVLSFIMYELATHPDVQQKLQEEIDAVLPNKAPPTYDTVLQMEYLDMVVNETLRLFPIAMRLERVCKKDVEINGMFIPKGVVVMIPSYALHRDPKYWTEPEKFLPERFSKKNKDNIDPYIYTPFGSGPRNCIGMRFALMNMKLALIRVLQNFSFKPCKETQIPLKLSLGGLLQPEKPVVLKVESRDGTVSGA
Cytochrome P450 2C9, sequence (P11712 whole entry): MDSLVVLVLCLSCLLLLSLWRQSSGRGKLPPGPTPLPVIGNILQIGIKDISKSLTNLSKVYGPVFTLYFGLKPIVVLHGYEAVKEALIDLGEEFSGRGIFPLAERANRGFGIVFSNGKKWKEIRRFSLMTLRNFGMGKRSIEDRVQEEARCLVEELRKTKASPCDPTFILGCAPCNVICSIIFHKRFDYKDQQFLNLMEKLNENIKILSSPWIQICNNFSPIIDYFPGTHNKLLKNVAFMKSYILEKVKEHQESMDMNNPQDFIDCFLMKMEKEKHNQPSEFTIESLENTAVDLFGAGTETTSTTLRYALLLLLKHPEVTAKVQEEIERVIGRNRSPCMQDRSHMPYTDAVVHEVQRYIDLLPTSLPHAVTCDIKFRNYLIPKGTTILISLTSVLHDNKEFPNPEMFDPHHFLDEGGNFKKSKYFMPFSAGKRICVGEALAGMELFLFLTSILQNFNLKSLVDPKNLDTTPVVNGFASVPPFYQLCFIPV
Cytochrome P450 2C19, sequence (P33261 whole entry): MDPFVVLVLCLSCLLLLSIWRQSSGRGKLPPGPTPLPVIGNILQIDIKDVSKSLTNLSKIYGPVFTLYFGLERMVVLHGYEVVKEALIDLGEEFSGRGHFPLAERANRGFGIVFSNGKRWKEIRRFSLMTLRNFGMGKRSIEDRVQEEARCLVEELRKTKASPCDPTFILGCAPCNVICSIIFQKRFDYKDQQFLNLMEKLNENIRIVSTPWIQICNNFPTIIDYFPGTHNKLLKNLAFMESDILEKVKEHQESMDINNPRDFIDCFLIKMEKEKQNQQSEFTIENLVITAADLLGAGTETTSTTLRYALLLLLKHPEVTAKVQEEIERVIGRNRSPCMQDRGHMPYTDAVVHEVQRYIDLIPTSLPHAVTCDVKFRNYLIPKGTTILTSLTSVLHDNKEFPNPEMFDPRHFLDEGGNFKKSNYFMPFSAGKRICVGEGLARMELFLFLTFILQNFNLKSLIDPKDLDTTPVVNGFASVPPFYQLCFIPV

SMILES	Stability (Liver microsome [1])	Kinetic_solubility [2]	Stability (Liver microsome [3])	IC50 [4]	IC50 [5]	further results
O=C(O)c1ccccc1NC(=O)N1CCC(c2ccccc2C(F)(F)F)CC1	3%	57 µM	85%			IC50 (Cytochrome P450 2D6): 100 µM; IC50 (Cytochrome P450 2C9): > 100 µM; IC50 (Cytochrome P450 2C19): 52 µM
CS(=O)(=O)NC(=O)c1ccccc1NC(=O)N1CCC(c2ccccc2C(F)(F)F)CC1				0.298 µM		
O=C(NS(=O)(=O)C1CC1)c1ccccc1NC(=O)N1CCC(c2ccccc2C(F)(F)F)CC1				0.244 µM	5.31 µM	
O=C(NS(=O)(=O)c1ccccc1)c1ccccc1NC(=O)N1CCC(c2ccccc2C(F)(F)F)CC1				> 3 µM		
O=C(O)C(=O)N1CCC(c2ccccc2C(F)(F)F)CC1				0.234 µM	3.13 µM	
O=C(O)CC(=O)N1CCC(c2ccccc2C(F)(F)F)CC1				1.47 µM		
O=C(O)CCC(=O)N1CCC(c2ccccc2C(F)(F)F)CC1				> 3 µM		
CN(CCOc1ccccc1C(F)(F)F)C(=O)Nc1ccccc1C(=O)O				1.9 µM	2.65 µM	
CN(CCOc1ccc(Cl)cc1C(C)(C)C)C(=O)Nc1ccccc1C(=O)O				> 3 µM		
CN(CCOc1ccccc1C(C)(C)C)C(=O)Nc1ccccc1C(=O)O	1.1%					
CN(CCOc1ccc(F)cc1C(C)(C)C)C(=O)Nc1ccccc1C(=O)O	3.2%			0.141 µM		
O=C(O)c1ccccc1NC(=O)N1CCc2ccccc2CC1				> 3 µM		
O=C(O)c1ccccc1NC(=O)N1C[C@@H]2[C@H](C1)[C@H]2c1ccccc1C(F)(F)F				> 3 µM		
O=C(O)c1ccccc1NC(=O)N1C[C@@H]2[C@H](C1)[C@@H]2c1ccccc1C(F)(F)F				> 3 µM		
O=C(O)c1ccccc1NC(=O)N1CC2(C1)CN(c1ccccc1C(F)(F)F)C2				> 3 µM		
O=C(O)c1ccccc1NC(=O)N1CC(c2ccccc2C(F)(F)F)C1				> 3 µM	8.38 µM	
O=C(O)c1ccccc1NC(=O)N1CC(Oc2ccccc2C(F)(F)F)C1				1.44 µM		

SMILES	Stability (Liver microsome [1])	Kinetic_solubility [2]	Stability (Liver microsome [3])	IC50 [4]	IC50 [5]	further results
O=C(O)c1ccccc1NC(=O)N1CCC2(CCc3ccccc32)CC1				3.76 µM		
O=C(O)c1ccccc1NC(=O)N1C[C@H]2C[C@@H](c3ccccc3C(F)(F)F)C[C@H]2C1	100%	55 µM	75%	0.0727 µM	0.294 µM	IC50 (Cytochrome P450 3A4): 28 µM; IC50 (Cytochrome P450 2D6): > 100 µM; Vd [6]: 0.523 L/kg; bioavailability [7]: 44%; AUC(0-inf) [8]: 63000 ng·h/mL; Cmax [9]: 7830 ng/mL; AUC(0-t) [10]: 13200 ng·h/mL; Cmax [11]: 2940 ng/mL; AUC(0-t) [12]: 62100 ng·h/mL; Tmax (in vivo [13]): 4.98 min; half-life [14]: 10.3 h; Tmax (in vivo [15]): 0.33 h; AUC(0-inf) [16]: 14300 ng·h/mL; half-life [17]: 7.6 h; clearance [18]: 0.588 mL/min/kg; IC50 (Cytochrome P450 2C9): 0.34 µM; IC50 (Cytochrome P450 2C19): 29 µM
O=C(O)c1ccccc1NC(=O)N1C[C@H]2C[C@H](c3ccccc3C(F)(F)F)C[C@H]2C1				> 3 µM		
O=C(O)c1cc(F)ccc1NC(=O)N1C[C@H]2C[C@@H](c3ccccc3C(F)(F)F)C[C@H]2C1	57%	55 µM	100%	0.0888 µM	0.285 µM	IC50 (Cytochrome P450 3A4): 53 µM; IC50 (Cytochrome P450 2D6): > 100 µM; IC50 (Cytochrome P450 2C9): 0.33 µM; IC50 (Cytochrome P450 2C19): 31 µM
COc1ccc(NC(=O)N2C[C@H]3C[C@@H](c4ccccc4C(F)(F)F)C[C@H]3C2)c(C(=O)O)c1	89%	34 µM	72%	0.17 µM		IC50 (Cytochrome P450 3A4): 8 µM; IC50 (Cytochrome P450 2D6): > 100 µM; IC50 (Cytochrome P450 2C9): 13 µM; IC50 (Cytochrome P450 2C19): 75 µM
O=C(O)c1cc(Cl)ccc1NC(=O)N1C[C@H]2C[C@@H](c3ccccc3C(F)(F)F)C[C@H]2C1	89%	60 µM	87%	[…]		
CS(=O)(=O)c1ccc(NC(=O)N2C[C@H]3C[C@@H](c4ccccc4C(F)(F)F)C[C@H]3C2)c(C(=O)O)c1	100%	> 100 µM	100%	0.163 µM	1.55 µM	IC50 (Cytochrome P450 3A4): 42 µM; IC50 (Cytochrome P450 2D6): > 100 µM; IC50 (Cytochrome P450 2C9): 8.7 µM; IC50 (Cytochrome P450 2C19): 32 µM
O=C(O)c1cccnc1NC(=O)N1C[C@H]2C[C@@H](c3ccccc3C(F)(F)F)C[C@H]2C1	83%	82 µM	81%	> 3 µM		IC50 (Cytochrome P450 3A4): > 100 µM; IC50 (Cytochrome P450 2D6): > 100 µM; IC50 (Cytochrome P450 2C9): 27 µM; IC50 (Cytochrome P450 2C19): 33 µM
O=C(O)c1cnccc1NC(=O)N1C[C@H]2C[C@@H](c3ccccc3C(F)(F)F)C[C@H]2C1	81%	29 µM	82%	0.0187 µM	0.179 µM	IC50 (Cytochrome P450 3A4): < 0.046 µM; IC50 (Cytochrome P450 2D6): > 100 µM; IC50 (Cytochrome P450 2C9): 5.6 µM; IC50 (Cytochrome P450 2C19): 2.1 µM
Cc1cc(NC(=O)N2C[C@H]3C[C@@H](c4ccccc4C(F)(F)F)C[C@H]3C2)c(C(=O)O)cn1	71%	93 µM	76%			IC50 (Cytochrome P450 3A4): 1.1 µM; IC50 (Cytochrome P450 2D6): > 100 µM; IC50 (Cytochrome P450 2C9): 1 µM; IC50 (Cytochrome P450 2C19): 12 µM
O=C(O)c1cnncc1NC(=O)N1C[C@H]2C[C@@H](c3ccccc3C(F)(F)F)C[C@H]2C1	97%	> 100 µM	61%	0.024 µM	0.121 µM	IC50 (Cytochrome P450 3A4): 12 µM; IC50 (Cytochrome P450 2D6): > 100 µM; IC50 (Cytochrome P450 2C9): 17 µM; IC50 (Cytochrome P450 2C19): 6 µM
C[C@H](NC(=O)N1C[C@H]2C[C@@H](c3ccccc3C(F)(F)F)C[C@H]2C1)C(=O)O				1.48 µM		
C[C@@H](NC(=O)N1C[C@H]2C[C@@H](c3ccccc3C(F)(F)F)C[C@H]2C1)C(=O)O				> 3 µM		
O=C(O)[C@@H](NC(=O)N1C[C@H]2C[C@@H](c3ccccc3C(F)(F)F)C[C@H]2C1)c1ccccc1				0.124 µM	0.829 µM	
O=C(O)[C@H](NC(=O)N1C[C@H]2C[C@@H](c3ccccc3C(F)(F)F)C[C@H]2C1)c1ccccc1				1.32 µM	8.34 µM	
O=C(O)C1CCCN1C(=O)N1CCC(c2ccccc2C(F)(F)F)CC1 (racemic)				> 3 µM		
